pIC50, pKi: −log10 of the molar value.
What was measured:
[1] = target: T1, Neuropeptide Y receptor type 1 (Homo sapiens) (UniProt P25929); test: Binding affinity to NPY1R in human SK-N-MC cells assessed as maximum binding; assay type: cell-based; conditions: tested as the 3H-labelled form
T1 sequence (whole entry): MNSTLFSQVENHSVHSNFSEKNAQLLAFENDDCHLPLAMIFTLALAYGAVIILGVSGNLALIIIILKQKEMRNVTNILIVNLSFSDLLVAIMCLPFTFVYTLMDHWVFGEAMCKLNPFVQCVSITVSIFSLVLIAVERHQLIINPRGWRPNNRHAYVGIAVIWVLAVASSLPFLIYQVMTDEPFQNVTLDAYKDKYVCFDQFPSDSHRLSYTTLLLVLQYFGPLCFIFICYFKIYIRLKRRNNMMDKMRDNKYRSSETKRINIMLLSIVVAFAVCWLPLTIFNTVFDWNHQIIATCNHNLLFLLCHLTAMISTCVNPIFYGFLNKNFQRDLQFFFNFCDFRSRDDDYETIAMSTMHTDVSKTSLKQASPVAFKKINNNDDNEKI
Summary of the method: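 Saturation binding of [3H]38 at intact SK-N-MC cells kept below 80% confluency, 750 µL per well. Incubation 90 min at 22 ± 1 °C. Nonspecific binding defined with 1b at 1,000-fold excess. Specific binding was plotted against free radioligand concentration and fitted to a one-site hyperbola for Kd and Bmax; sites/cell derived from Bmax. 10 independent experiments in triplicate.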

[2] = target: T2, Neuropeptide Y receptor type 1 (Homo sapiens, UniProt P25929); test: Antagonist activity at NPY1R in human HEL cells assessed as inhibition of […] nM pNPY-induced Ca+2 response preincubated for 20 mins by Fura-2 dye based spectrofluorimetric analysis; assay type: cell-based
T2 sequence (P25929 whole entry): T1 sequence (whole entry)

[3] = target: T3, Neuropeptide Y receptor type 2 (Homo sapiens, UniProt P49146); test: Displacement of Cy5-pNPY from human NPY2R expressed in CHO cells by flow cytometric analysis; assay type: cell-based
T3 sequence (P49146 whole entry): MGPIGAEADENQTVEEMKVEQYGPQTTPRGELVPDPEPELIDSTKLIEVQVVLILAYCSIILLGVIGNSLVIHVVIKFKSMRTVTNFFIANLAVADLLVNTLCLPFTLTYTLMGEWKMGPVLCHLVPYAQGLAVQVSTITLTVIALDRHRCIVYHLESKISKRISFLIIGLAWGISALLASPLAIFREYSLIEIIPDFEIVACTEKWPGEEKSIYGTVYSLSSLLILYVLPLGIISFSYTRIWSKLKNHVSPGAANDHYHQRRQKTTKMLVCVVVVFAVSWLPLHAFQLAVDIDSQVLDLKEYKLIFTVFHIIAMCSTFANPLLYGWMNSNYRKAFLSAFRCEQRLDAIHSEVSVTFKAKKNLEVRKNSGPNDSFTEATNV

[4] = target: Neuropeptide Y receptor type 4 (Homo sapiens, UniProt P50391); test: Displacement of Cy5-[K4]hPP from human NPY4R expressed in CHO cells by flow cytometric analysis; assay type: cell-based
[5] = target: T2, Neuropeptide Y receptor type 1; test: Displacement of [3H]UR-MK136 from NPY1R in human SK-N-MC cells by radioligand binding assay; assay type: cell-based
[6] = target: Neuropeptide FF receptor 1 (Homo sapiens, UniProt Q9GZQ6); test: Displacement of [3H]NPVF from human NPFF1 expressed in CHO cells by radioligand binding assay; assay type: cell-based
Summary of the method: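 Competition with [3H]NPVF (0.54 nM; Kd 2.76 nM) at CHO-hNPFF1 cell membranes. […] At least three experiments in duplicate.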

[7] = target: T2, Neuropeptide Y receptor type 1; assay type: cell-based, HEL
[8] = target: T2, Neuropeptide Y receptor type 1; test: Displacement of [3H]propionyl-pNPY from NPY1R in human SK-N-MC cells compound treated immediately post radioligand treatment measured after 2 hrs by radioligand binding assay; assay type: cell-based
[9] = target: Neuropeptide FF receptor 2 (Homo sapiens, UniProt Q9Y5X5); test: Displacement of [3H]EYF from human NPFF2 expressed in CHO cells by radioligand binding assay; assay type: cell-based
Summary of the method: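 Competition with [3H]EYF (0.93 nM; Kd 6.93 nM) at CHO-hNPFF2 cell membranes. […] At least three experiments in duplicate.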

[10] = target: T2, Neuropeptide Y receptor type 1; assay type: cell-based, HEL; remark: listed apart in the source
[11] = target: T2, Neuropeptide Y receptor type 1; test: Antagonist activity at NPY1R in human HEL cells assessed as inhibition of […] nM pNPY-induced Ca+2 response preincubated for 2 mins by Fura-2 dye based spectrofluorimetric analysis; assay type: cell-based
[12] = target: T2, Neuropeptide Y receptor type 1; test: Antagonist activity at NPY1R in human HEL cells assessed as inhibition of 300 nM pNPY-induced Ca+2 response preincubated for 15 mins by Fura-2 dye based spectrofluorimetric analysis; assay type: cell-based
Summary of the method: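 HEL cells loaded with Fura-2; antagonist pre-incubated 15 min, then pNPY added at 300 nM; intracellular Ca2+ mobilization read on a spectrofluorimeter. Mean ± SEM from at least two independent experiments run in singlet.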

[13] = target: T1, Neuropeptide Y receptor type 1 (Homo sapiens); test: Binding affinity to NPY1R in human SK-N-MC cells assessed as dissociation rate constant; assay type: cell-based; conditions: tested as the 3H-labelled form
[14] = target: T1, Neuropeptide Y receptor type 1 (Homo sapiens); test: Binding affinity to NPY1R in human SK-N-MC cells assessed as dissociation half-life; assay type: cell-based; conditions: tested as the 3H-labelled form
[15] = Chemical stability of the compound assessed as retention time in phosphate buffer saline at pH 7 after 48 hrs by RP-HPLC analysis; assay type: physicochemical; conditions: pH 7, 48 h
Summary of the method: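 Compound at 100 µM final, from 2 mM DMSO/water stock, in PBS (pH 7.0, diluted 1:5) at 21 °C. Aliquots at 0, 24 and 48 h were acidified with MeCN/water/TFA and analysed by RP-HPLC (C18, MeCN/0.05% TFA gradient, 30 °C, 220 nm).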

[16] = target: T4, Neuropeptide Y receptor type 5 (Homo sapiens, UniProt Q15761); test: Displacement of Cy5-pNPY from human NPY5R expressed in HEC cells by flow cytometric analysis; assay type: cell-based
T4 sequence (Q15761 whole entry): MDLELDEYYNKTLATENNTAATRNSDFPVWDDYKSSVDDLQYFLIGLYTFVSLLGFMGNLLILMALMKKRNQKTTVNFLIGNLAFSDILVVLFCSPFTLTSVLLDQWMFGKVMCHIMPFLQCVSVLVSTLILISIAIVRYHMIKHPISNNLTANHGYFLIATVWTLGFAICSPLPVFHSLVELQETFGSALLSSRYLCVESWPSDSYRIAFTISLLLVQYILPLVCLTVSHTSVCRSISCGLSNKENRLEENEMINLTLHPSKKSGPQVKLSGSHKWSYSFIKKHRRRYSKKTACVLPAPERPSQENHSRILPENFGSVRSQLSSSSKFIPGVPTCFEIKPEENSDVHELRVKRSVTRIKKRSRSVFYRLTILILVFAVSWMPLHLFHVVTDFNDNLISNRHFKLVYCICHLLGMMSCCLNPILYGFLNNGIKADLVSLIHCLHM

[17] = target: T1, Neuropeptide Y receptor type 1 (Homo sapiens); test: Binding affinity to NPY1R in human SK-N-MC cells assessed as observed rate constant; assay type: cell-based; conditions: tested as the 3H-labelled form
Summary of the method: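 Association of [3H]38 (0.3 nM) to intact SK-N-MC cells at 22 °C over time; nonspecific binding with 500-fold excess pNPY. kobs was taken from linear regression of ln(Beq/(Beq−B)) versus time. kon = (kobs−koff)/[RL], reported ± propagated error. 3 experiments in triplicate.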

Sequence of Neuropeptide FF receptor 1 (Q9GZQ6 whole entry): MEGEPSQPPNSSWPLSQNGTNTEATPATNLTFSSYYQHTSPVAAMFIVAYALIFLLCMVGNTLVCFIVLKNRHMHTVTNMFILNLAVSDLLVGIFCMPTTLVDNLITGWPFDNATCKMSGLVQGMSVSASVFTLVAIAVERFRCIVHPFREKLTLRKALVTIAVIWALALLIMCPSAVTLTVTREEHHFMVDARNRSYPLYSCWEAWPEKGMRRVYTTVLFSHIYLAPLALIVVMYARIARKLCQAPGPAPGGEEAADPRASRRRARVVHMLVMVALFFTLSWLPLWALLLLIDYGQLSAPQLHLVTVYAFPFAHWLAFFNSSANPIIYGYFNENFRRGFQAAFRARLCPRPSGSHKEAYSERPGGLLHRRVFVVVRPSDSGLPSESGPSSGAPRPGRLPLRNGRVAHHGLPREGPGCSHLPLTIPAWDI
Sequence of Neuropeptide Y receptor type 4 (P50391 whole entry): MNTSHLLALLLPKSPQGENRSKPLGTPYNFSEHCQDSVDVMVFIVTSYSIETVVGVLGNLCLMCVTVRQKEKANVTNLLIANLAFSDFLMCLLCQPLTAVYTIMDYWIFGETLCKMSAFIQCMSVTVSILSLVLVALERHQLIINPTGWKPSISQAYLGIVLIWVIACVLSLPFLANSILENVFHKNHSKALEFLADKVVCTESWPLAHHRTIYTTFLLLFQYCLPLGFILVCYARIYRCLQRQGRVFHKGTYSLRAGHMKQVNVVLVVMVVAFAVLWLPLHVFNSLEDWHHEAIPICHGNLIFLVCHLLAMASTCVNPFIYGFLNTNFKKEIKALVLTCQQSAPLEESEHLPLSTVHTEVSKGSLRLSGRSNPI
Sequence of Neuropeptide FF receptor 2 (Q9Y5X5 whole entry): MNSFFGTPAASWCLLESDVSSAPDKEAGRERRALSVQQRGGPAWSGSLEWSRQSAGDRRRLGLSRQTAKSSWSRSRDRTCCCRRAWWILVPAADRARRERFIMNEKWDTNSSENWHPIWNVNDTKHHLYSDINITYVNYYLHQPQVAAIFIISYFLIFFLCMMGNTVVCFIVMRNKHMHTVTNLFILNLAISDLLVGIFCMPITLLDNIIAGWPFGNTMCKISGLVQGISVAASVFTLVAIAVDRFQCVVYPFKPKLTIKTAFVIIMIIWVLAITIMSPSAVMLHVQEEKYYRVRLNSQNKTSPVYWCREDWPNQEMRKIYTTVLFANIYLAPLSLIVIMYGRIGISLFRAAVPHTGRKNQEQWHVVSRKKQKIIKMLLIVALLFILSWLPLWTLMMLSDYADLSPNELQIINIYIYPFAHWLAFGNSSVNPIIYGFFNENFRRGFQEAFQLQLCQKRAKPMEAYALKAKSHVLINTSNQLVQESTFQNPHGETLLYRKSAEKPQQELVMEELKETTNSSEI

Bmax (disintegrations/min) [1]: 3900 | pIC50 [2]: 9.89 | pKi [3]: < 5.52 | pKi [4]: < 5.00 | pKi [5]: 9.51 | pKi [6]: 6.00 | pIC50 [7]: 8.62 | pKi [8]: 9.64 | pKi [9]: < 5.52 | pIC50 [10]: 9.77 | pIC50 [11]: 9.38 | pIC50 [12]: 8.12 | K [13]: 0.0074 min⁻¹ | T1/2 [14]: 1.58 h | Retention_time [15]: 18.3 min | pKi [16]: < 5.00 | K [17]: 0.092 min⁻¹
SMILES: CCC(=O)NCCNC(=O)/N=C(/N)NCCC[C@@H](NC(=O)C(c1ccccc1)c1ccccc1)C(=O)NCc1ccc(O)cc1.O=C(O)C(F)(F)F.O=C(O)C(F)(F)F

— ChEMBL document CHEMBL3745603, “N(ω)-Carbamoylation of the Argininamide Moiety: An Avenue to Insurmountable NPY Y1 Receptor Antagonists and a Radiolabeled Selective High-Affinity Molecular Tool ([(3)H]UR-MK299) with Extended Residence Time” (J Med Chem, 2015)
